This is an account of results in PMC2819033 (Journal of medicinal chemistry, 2009).

For data set [1], the system named is A2780 (ovarian carcinoma) cells. Description: MTT assay, A2780 cells. It counts as cell-based, Human. Conditions: read-out: IC50 A2780, 96 h exposure. In short, it runs like this: (§1)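 Cells were kept in MEM with 10% heat-inactivated FBS, 1 mM pyruvate, 4 mM L-glutamine and 1% NEAA at 37 °C, 5% CO2. Seeding by trypsinization was SW480 2.5 × 103 and A2780 5.0 × 10^3 cells/well, with 24 h preincubation and 96 h exposure to serial dilutions. MTT was added for 4 h, formazan dissolved in DMSO, and read at 550 nm (reference 690 nm). IC50 was interpolated from T/C curves using ≥3 experiments, ≥6 replicates each.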

The subject of data set [2] is SW480 (colon carcinoma) cells. As to the kind of experiment: MTT assay, SW480 cells. It counts as cell-based, Human. Conditions: read-out: IC50 SW480, 96 h exposure. The gist of the method:
as §1

The nature of data set [3]: n-octanol/water partition coefficient, shake flask method. It counts as physicochemical. The following applies: values of the aqua complexes. In short, it runs like this: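 Partition was measured by the shake-flask method. For the octanol phase, UV/vis was read at each complex's absorption maximum against n-octanol standards from 1 to 100 μM. For the aqueous phase, ruthenium was measured by ICP-MS (101Ru and 102Ru) with external calibration from 1 to 30 ppb. These samples were prepared in 5% HNO3 with 1 ppb 185Re as internal standard.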

Data set [4] concerns A2780 (ovarian carcinoma) cells. Conditions: read-out: IC50 A2780; cited from earlier work.
For data set [5] the following is noted: mononuclear analogue; cited from earlier work.
The subject of data set [6] is DAN-G (pancreatic cancer) cells. Description: Crystal violet assay, DAN-G. It counts as cell-based, Human. The following applies: read-out: IC50 DAN-G, 96 h. In short, it runs like this:
(§2)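 Crystal violet assay after 24 h preincubation. Adherent cells grown in RPMI with 10% heat-inactivated FBS and penicillin/streptomycin at 37 °C, 5% CO2; MCF-7 medium also had 1 mM sodium pyruvate and 1% nonessential amino acids. Seeding was 1.0 × 10^3 cells/well, or 250 cells/well for LCLC-103H. 20 mM DMF stocks were diluted 1000-fold in medium with 10% FCS for 96 h exposure. Bound dye was redissolved in 70% ethanol and read at 570 nm.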

Data set [7] deals with KYSE70-oxo oxoplatin-resistant cells. As to the kind of experiment: Crystal violet assay, KYSE70-oxo. The data set is classed as cell-based, Human. The following applies: for Resistance factor KYSE70-oxo: KYSE70-oxo versus KYSE70; for IC50: read-out: IC50 KYSE70-oxo, crystal violet, 96 h, oxoplatin-resistant line. The gist of the method: (§3)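 Resistant sublines were derived in-house by weekly exposure to rising oxoplatin concentrations over several months. Cells grew as adherent cultures in RPMI with 10% heat-inactivated FBS and penicillin/streptomycin at 37 °C, 5% CO2. After seeding at 1.0 × 10^3 cells/well and 24 h preincubation, cells had 96 h exposure to 20 mM DMF stocks diluted 1000-fold in medium. Crystal violet was redissolved in 70% ethanol and read at 570 nm.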

Data set [8] has as its system RT-4 (bladder cancer) cells. Description: Crystal violet assay, RT-4. The data set is classed as cell-based, Human. The following applies: read-out: IC50 RT-4, 96 h. In short, it runs like this:
as §2

Data set [9] deals with 5637-oxo oxoplatin-resistant cells. As to the kind of experiment: Crystal violet assay, 5637-oxo. It counts as cell-based, Human. Conditions: for Resistance factor 5637-oxo: 5637-oxo versus 5637; for IC50: read-out: IC50 5637-oxo, crystal violet, 96 h, oxoplatin-resistant line. The gist of the method:
as §3

For data set [10], the system named is A-427 (lung cancer) cells. As to the kind of experiment: Crystal violet assay, A-427. The following applies: read-out: IC50 A-427, 96 h. The data set is classed as cell-based, Human. The gist of the method: as §2
The subject of data set [11] is MCF-7 (breast cancer) cells. Description: Crystal violet assay, MCF-7. Conditions: read-out: IC50 MCF-7, 96 h. The data set is classed as cell-based, Human. In short, it runs like this:
as §2

In data set [12] the test system is SISO-oxo oxoplatin-resistant cells. As to the kind of experiment: Crystal violet assay, SISO-oxo. The data set is classed as cell-based, Human. The following applies: for Resistance factor SISO-oxo: SISO-oxo versus SISO; for IC50: read-out: IC50 SISO-oxo, crystal violet, 96 h, oxoplatin-resistant line. In short, it runs like this: as §3
The test system of data set [13] is LCLC-103H (lung cancer) cells. As to the kind of experiment: Crystal violet assay, LCLC-103H. It counts as cell-based, Human. Conditions: read-out: IC50 LCLC-103H, 96 h. In short, it runs like this: as §2
Data set [14] concerns 5637 (bladder cancer) cells. Description: Crystal violet assay, 5637. The following applies: read-out: IC50 5637, 96 h. The data set is classed as cell-based, Human. The gist of the method: as §2
The subject of data set [15] is KYSE70 (esophagus cancer) cells. As to the kind of experiment: Crystal violet assay, KYSE70. The data set is classed as cell-based, Human. The following applies: read-out: IC50 KYSE70, 96 h. The gist of the method:
as §2

Data set [16] concerns SISO (cervical cancer) cells. As to the kind of experiment: Crystal violet assay, SISO. It counts as cell-based, Human. Conditions: read-out: IC50 SISO, 96 h. In short, it runs like this: as §2
The subject of data set [17] is guanosine 5′-monophosphate (GMP). As to the kind of experiment: Nucleotide binding by 1H and 31P NMR, GMP. The following applies: ratio complex/nucleotide.
Data set [18] has as its system cytidine 5′-monophosphate (CMP). As to the kind of experiment: Nucleotide binding by 1H and 31P NMR, CMP.
In data set [19] the test system is uridine 5′-monophosphate (UMP). Description: Nucleotide binding by 1H and 31P NMR, UMP.
Data set [20] relates to thymidine 5′-monophosphate (TMP). As to the kind of experiment: Nucleotide binding by 1H and 31P NMR, TMP.
For data set [21], the system named is adenosine 5′-monophosphate (AMP). Description: Nucleotide binding by 1H and 31P NMR, AMP. The following applies: ratio complex/nucleotide.
The subject of data set [22] is RT-4 (bladder cancer) cells. Conditions: read-out: IC50 RT-4; crystal violet; cited from earlier work.
For data set [23], the system named is DAN-G (pancreatic cancer) cells. Conditions: read-out: IC50 DAN-G; crystal violet; cited from earlier work.
Data set [24] relates to A-427 (lung cancer) cells. The following applies: read-out: IC50 A-427; crystal violet; cited from earlier work.
The subject of data set [25] is LCLC-103H (lung cancer) cells. Conditions: read-out: IC50 LCLC-103H; crystal violet; cited from earlier work.

Like-named read-outs stand apart in the source and are kept apart here.

Turning to `Cc1c([O-])c(=O)ccn1CCn1ccc(=O)c([O-])c1C.Cc1ccc(C(C)C)cc1.Cc1ccc(C(C)C)cc1.[Cl-].[Cl-].[Ru+2].[Ru+2]` [1c, 1,2-Bis{chlorido[3-(oxo-κO)-2-methyl-4(1H)-pyridinonato-κO4](η ^6-p-cymene)ruthenium(II)}ethane], the concentration for half-maximal inhibition (IC50) in data set [1] was 84 ± 3 µM. In addition, the half-maximal inhibitory concentration (IC50) in [2] was determined as 76 ± 4 µM. Also, in [3], the “log Poct/water ICP-MS” value is on record as −1.42 and the “log Poct/water UV/vis” value is −1.42.
With `Cc1ccc(C(C)C)cc1.Cc1occc(=O)c1[O-].[Cl-].[Ru+2]` [[RuCl(cym)(mal)] 8, chlorido(maltolato-κO^2)(η^6-p-cymene)ruthenium(II)], the IC50 in [4] and in [2] was > 100 µM throughout. The pKa values in data set [5] is on record as 9.23.
For the compound `CCCn1ccc(=O)c([O-])c1C.Cc1ccc(C(C)C)cc1.[Cl-].[Ru+2]` [compound 7, chlorido[2-methyl-3-(oxo-κO)-1-propyl-4(1H)-pyridinonato-κO4](η^6-p-cymene)ruthenium(II)], the results for the IC50 in data set [1] and in data set [2] were 88 ± 12 µM and 42 ± 1 µM, respectively.
As to `N.N.[Cl-].[Cl-].[OH-].[OH-].[Pt+4]` [oxoplatin], the concentration for half-maximal inhibition (IC50) in data set [6] was found to be 11.8 ± 3.2 µM; in [7], 8.8 ± 5.2 µM; in data set [8], 26 ± 8 µM; in data set [9] it was 10.6 ± 1.3 µM; in [10], 13 ± 2.7 µM; in data set [11], 5.5 ± 1.1 µM. Further, the 50% inhibitory concentration (IC50) in data set [12] came to 5.2 ± 0.9 µM; in [13] it was 17.2 ± 5.1 µM; in [14], 3.1 ± 1.5 µM; in [15], 4.2 ± 2.8 µM; in data set [16] it was 1.7 ± 0.4 µM. The “Resistance factor KYSE70-oxo” value in data set [7] is 2.1. Besides, the “Resistance factor 5637-oxo” value in data set [9] was found to be 3.4. Moreover, the “Resistance factor SISO-oxo” value in data set [12] is recorded as 3.1.
As to `Cc1c([O-])c(=O)ccn1CCCCCCCCn1ccc(=O)c([O-])c1C.Cc1ccc(C(C)C)cc1.Cc1ccc(C(C)C)cc1.[Cl-].[Cl-].[Ru+2].[Ru+2]` [5c, 1,8-Bis{chlorido[3-(oxo-κO)-2-methyl-4(1H)-pyridinonato-κO4](η ^6-p-cymene)ruthenium}octane], the results for the half-inhibitory concentration (IC50) in data set [1] and in [2] were 5.7 ± 0.5 µM and 2.5 ± 0.2 µM, respectively. In addition, the “formation of GMP adducts” value in [17] was “proceeded rapidly and quantitatively up to a ratio of 2:1”. Further, the “reaction with CMP” value in data set [18] is listed as “no reaction was observed”. Besides, the “reaction with UMP” value in data set [19] is given as “no reaction was observed”. Also, the “reaction with TMP” value in data set [20] was “no reaction was observed”. For the same compound, the “formation of AMP adducts” value in data set [21] is “proceeded rapidly and quantitatively up to a ratio of 2:1”. Moreover, the “log Poct/water ICP-MS” value in [3] is −1.28. Besides, in [3], the “log Poct/water UV/vis” value was −1.23.
For the compound `N.N.[Cl][Pt][Cl]` [cisplatin], the “Resistance factor KYSE70-oxo” value in [7] amounted to 2.4. Moreover, the IC50 in [7] is 1.7 ± 0.4 µM; in data set [9] it was 1.1 ± 0.4 µM; in data set [22], 1.61 ± 0.16 µM; in data set [23] it was 0.73 ± 0.34 µM; in [12] it was 0.58 ± 0.08 µM; in data set [14], 0.37 ± 0.01 µM. Further, the IC50 is 1.96 ± 0.54 µM in data set [24], 0.72 ± 0.11 µM in [15], 0.28 ± 0.04 µM in [16] and 0.9 ± 0.19 µM in data set [25]. In addition, the “Resistance factor 5637-oxo” value in data set [9] is on record as 2.9. Further, the “Resistance factor SISO-oxo” value in data set [12] is 2.1.
